Screens as filed in PubChem BioAssay.
PRMT1 FP inh – blocks human protein arginine methyltransferase 1 | Q99873 | recombinant PRMT1, activity-based probe fluorescence polarization | inhibition, % at 2.79 µM | actives 1.3% (n = 370,000);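 active = inhibition above about 21% made by adding two undisclosed values, limit read from the data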
SIAE primary – inhibitors of human sialic acid acetylesterase SIAE; SIAE FP-Rh probe binding, fluorescence polarization; AID 1053197; actives 0.69% (n = 370,000); inhibition, % at 9.66 µM; Q9HAT2;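 active = inhibition above a cutoff: mean of compounds within the control limits plus 3 SD of those, cut at about 17% in these data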;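 also: 0% = plate median of compound wells and 100% = probe without SIAE protein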
rCAG binder – binds r(CAG) RNA repeats; actives 1.3% (n = 370,000); inhibition, % at 3 µM; r(CAG) RNA repeat, TO-PRO-1 dye displacement fluorescence; AID 651821;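 active = inhibition above the plate cutoff, the mean of all test compounds on that plate plus 3 SD, cut at about 35% in these data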;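 also: 0% = DMSO alone and 100% = 100 µM mitoxantrone as full dye displacement; higher means more dye released from RNA so lower well fluorescence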
ABHD4 inh – inhibits mouse alpha/beta hydrolase domain 4; AID 720543; inhibition, % at 8.92 µM; actives 0.54% (n = 370,000); purified mABHD4, FP-Rh probe fluorescence polarization; Q8VD66;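 active = inhibition exceeding the mean over every tested compound plus 3 SD, cut at about 30% in these data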;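 also: 0% = plate median of compound wells and 100% = S159A mutant with DMSO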
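assay system = mABHD4 protein | compound dosing = single nominal dose of 8.92 µM, 0.89% DMSO final | read-out basis = percent inhibition of probe binding, normalized to plate controls | schedule = Enzyme–compound pre-incubation 45 min, then probe 60 min, both 25 °C | detection = fluorescence polarization, excitation 525 nm, emission 598 nm, BODIPY TMR filters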
HTRA1 inhibitor – inhibitors of human serine peptidase HTRA1; Q92743; recombinant HTRA1, FP-rhodamine activity-based probe, fluorescence polarization; inhibition, % at 5.96 µM; actives 0.5% (n = 340,000); in the data active = inhibition above about 36%;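 also: 0% = enzyme with DMSO and 100% = wells lacking enzyme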
Target sequence (Q92743 whole entry, looked up): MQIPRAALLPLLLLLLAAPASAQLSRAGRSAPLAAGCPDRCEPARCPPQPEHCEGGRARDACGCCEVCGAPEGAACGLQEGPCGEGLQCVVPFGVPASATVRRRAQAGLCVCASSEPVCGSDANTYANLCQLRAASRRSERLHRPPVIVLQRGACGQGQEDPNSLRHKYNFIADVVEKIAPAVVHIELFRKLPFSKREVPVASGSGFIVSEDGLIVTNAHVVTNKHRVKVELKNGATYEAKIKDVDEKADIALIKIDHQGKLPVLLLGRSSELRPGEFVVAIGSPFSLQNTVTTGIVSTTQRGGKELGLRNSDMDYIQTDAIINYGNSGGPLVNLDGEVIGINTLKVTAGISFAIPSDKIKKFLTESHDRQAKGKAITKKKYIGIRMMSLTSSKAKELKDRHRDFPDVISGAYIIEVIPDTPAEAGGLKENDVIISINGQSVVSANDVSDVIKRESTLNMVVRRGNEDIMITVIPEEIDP
rCAG binder conf – r(CAG) RNA repeat binding, confirmation; shares compounds with rCAG binder; TO-PRO-1 dye displacement fluorescence; inhibition, % at 3 µM; actives 70% (n = 4,300); AID 652065;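 active = inhibition above a per-plate cutoff, the mean inhibition of sample wells plus 3 SD, cut at about 35% in these data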;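 also: loss of TO-PRO-1 fluorescence as compound displaces dye from 1x1 AA loop RNA; 0% = DMSO only wells and 100% = 100 µM mitoxantrone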
DNA CAG counter – DNA CAG dye complex inhibition counter-screen. shares compounds with rCAG binder. AID 652068. d(CAG) DNA oligo TO-PRO-1 dye displacement, fluorescence. inhibition, % at 3 µM. actives 94% (n = 4,300);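 active = inhibition above its plate's cutoff, the mean test-well inhibition plus 3 SD, cut at about 4.8% in these data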;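 also: 0% = DNA dye mix with DMSO and 100% = 100 µM mitoxantrone; hits displace the dye from DNA and so lower well fluorescence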
DNA CAG DR – counter-screen for rCAG binders: inhibitors of DNA CAG TO-PRO-1 complex | shares compounds with rCAG binder | DNA CAG/GTC duplex TO-PRO-1 dye displacement fluorescence | IC50, µM | actives 20% (n = 250) | AID 686960; in the data active = IC50 below about 10 µM
The depositor's hits bear a star. Most compounds without a hit are left out; they make up all but 3.3% or so of the library.

`COCCNC(=O)CCC(=O)NNc1nc2ccccc2c2nc(-c3ccccc3)nn12` gave PRMT1 FP inh 1, SIAE primary 3, rCAG binder 7, ABHD4 inh -2 and HTRA1 inhibitor 0.
Screening COC(=O)CN1C(=O)COc2ccc(S(=O)(=O)N3CCCCCC3)cc21 returned PRMT1 FP inh 4, SIAE primary 2, rCAG binder -2, ABHD4 inh 5 and HTRA1 inhibitor 1.
For Cc1ccccc1CC(=O)N1CCC(n2nnc3ncccc32)CC1 the results were PRMT1 FP inh 3, SIAE primary 1, rCAG binder 2 and ABHD4 inh 0.
`Cc1ccc(NC(=O)c2ccccc2NS(=O)(=O)c2ccc(F)cc2)cc1S(=O)(=O)N1CCCCC1` gave PRMT1 FP inh 2, SIAE primary -22, rCAG binder 67*, ABHD4 inh -10, HTRA1 inhibitor -43, rCAG binder conf 83* and DNA CAG counter 52*.
For O=C(Nc1ccc(Cl)cc1C(=O)O)c1ccc2c(c1)C(=O)N(Cc1ccco1)C2=O the results were PRMT1 FP inh 5, SIAE primary -15, rCAG binder 86*, ABHD4 inh 1, HTRA1 inhibitor -24, rCAG binder conf 88* and DNA CAG counter 75*.
For Cc1ccc(S(=O)(=O)N2[C@@H](c3ccccc3)C(C(=O)O)=CC[C@H]2c2ccc3c(c2)OCO3)cc1 the results were PRMT1 FP inh -2, SIAE primary 8, rCAG binder 54*, ABHD4 inh 6, HTRA1 inhibitor -7, rCAG binder conf 43* and DNA CAG counter 11*.
`CCCCNC(=O)c1nc(C2CCN(S(=O)(=O)c3csc(C(=O)O)c3)CC2)oc1-c1ccccc1` gave PRMT1 FP inh -3, SIAE primary -6, rCAG binder 44*, ABHD4 inh -32, rCAG binder conf 39*, DNA CAG counter 11* and DNA CAG DR >30.
Screening CCOC(=O)Cc1cc(=O)n(-c2nc3ccccc3s2)[nH]1 returned PRMT1 FP inh 10, SIAE primary 10, rCAG binder 73*, ABHD4 inh 4, HTRA1 inhibitor 49*, rCAG binder conf 34 and DNA CAG counter 12*.
`NC(=O)c1c(N)[nH]c(C(=O)c2ccccc2)c1-c1cccc2ccccc12` gave PRMT1 FP inh -1, SIAE primary 10 and ABHD4 inh 1.
O=C(Nc1cccc(S(=O)(=O)N2CCCCC2)c1)c1ccccc1NS(=O)(=O)c1ccc(F)cc1 was read as PRMT1 FP inh 0, SIAE primary 1, rCAG binder 61*, ABHD4 inh -2, HTRA1 inhibitor -35, rCAG binder conf 76* and DNA CAG counter 36*.
S=C1NC2(CCCCCC2)NN1c1ccccc1 was read as PRMT1 FP inh 3, SIAE primary 8, rCAG binder 4 and ABHD4 inh -3.
Screening Nc1nnc(SCC(=O)Nc2cccc(Cl)c2)s1 returned PRMT1 FP inh 3, SIAE primary 2, rCAG binder 0, ABHD4 inh 0 and HTRA1 inhibitor 3.
Screening COC(=O)[C@]12C[C@H](CC(=O)NCc3ccc(OC)c(OC)c3)C(=O)N(Cc3cccc4ccccc34)C1=C[C@H](C(C)C)O[C@@H]2C1CC1 returned PRMT1 FP inh 3, SIAE primary 3, rCAG binder 9 and ABHD4 inh -13.
Screening O=Cc1ccc(Oc2ccc(F)cc2)nc1 returned PRMT1 FP inh -2, SIAE primary -3, rCAG binder 1, ABHD4 inh -3 and HTRA1 inhibitor 2.
`Cc1ccc(C)c(NC(=O)CSc2nc3nc(-c4cccs4)cc(C(F)(F)F)c3c(=O)[nH]2)c1` gave PRMT1 FP inh -2, SIAE primary -22, rCAG binder 58*, ABHD4 inh -39, HTRA1 inhibitor -67, rCAG binder conf 83* and DNA CAG counter 47*.
Screening CCCc1cc(=O)[nH]c(SCC(=O)Nc2ccc(C)c(S(=O)(=O)N3CCCCC3)c2)n1 returned PRMT1 FP inh 3, SIAE primary 0, rCAG binder 42*, ABHD4 inh 1, HTRA1 inhibitor -8, rCAG binder conf 37* and DNA CAG counter 10*.
Screening Cc1ccc(C2C(C(=O)c3cc4ccccc4o3)=C(O)C(=O)N2c2cc(C)on2)cc1 (stereo unspecified) returned PRMT1 FP inh 4, SIAE primary 10, rCAG binder 20, ABHD4 inh -2 and HTRA1 inhibitor -7.
For O=C(NCc1ccco1)C1CCCN(c2ncccn2)C1 (stereo unspecified) the results were PRMT1 FP inh 3, SIAE primary 0, rCAG binder 1 and ABHD4 inh 1.
`Cc1nc(N2CCN(C(=O)C3CC3)CC2)c2c3c(sc2n1)CC(C)CC3` (stereo unspecified) gave PRMT1 FP inh 3, SIAE primary -5 and ABHD4 inh -3.
For COc1ccccc1/C=C/C1=NC(=C\C=C/c2ccccc2)/C(=O)O1 the results were PRMT1 FP inh 0, SIAE primary -4, rCAG binder 46*, ABHD4 inh 8, HTRA1 inhibitor -22, rCAG binder conf 33 and DNA CAG counter 14*.
For Cc1c(CCC(=O)N2CCC[C@H]2C(=O)O)c(=O)oc2c(C)c3oc4c(c3cc12)CCCC4 the results were PRMT1 FP inh 3, SIAE primary -15, rCAG binder 38*, ABHD4 inh -5, HTRA1 inhibitor -8, rCAG binder conf 58*, DNA CAG counter 19* and DNA CAG DR >30.
For CCc1nnc(NS(=O)(=O)c2ccc(NC(=O)c3cc(Cl)ccc3[N+](=O)[O-])cc2)s1 the results were PRMT1 FP inh -5, SIAE primary 2, rCAG binder 45*, ABHD4 inh 1, HTRA1 inhibitor -6, rCAG binder conf 25 and DNA CAG counter 5.9*.
`Cc1c(CN2CCC(CO)(CCOc3ccccc3)CC2)[nH]c2c(Cl)cccc12` gave PRMT1 FP inh 6, SIAE primary 0, rCAG binder 3, ABHD4 inh 10 and HTRA1 inhibitor -3.
CCCCN(Cc1ccccc1)S(=O)(=O)c1ccc2[nH]c(=O)oc2c1 was read as PRMT1 FP inh -5, SIAE primary -10, rCAG binder 39*, ABHD4 inh -24, HTRA1 inhibitor -22, rCAG binder conf 29 and DNA CAG counter 8.0*.
`O=C(Cc1cccs1)OCC(=O)c1ccco1` gave PRMT1 FP inh 2, SIAE primary -1, rCAG binder 13, ABHD4 inh 8 and HTRA1 inhibitor 7.
